Measurements published in ChEMBL document CHEMBL4340513, “Dual-targeting Rutaecarpine-NO donor hybrids as novel anti-hypertensive agents by promoting release of CGRP” (Eur J Med Chem, 2019).
The source made the active and inactive calls. The rule behind the calls is not given here.

Tests used:
Aorta [1] = assay: Vasodilating activity in Sprague-Dawley rat aortic rings assessed as reduction in phenylephrine-induced contractions; format: functional, tissue-based
Method in brief: (§1)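 Thoracic aorta rings (4 mm) from male SD rats (250-300 g, chloral hydrate anesthesia), cleaned of fat and connective tissue and held at 2 g resting force in Krebs' solution. After KCl response, washout and 30 min re-equilibration, rings got L-cysteine (1 µM final, 10 min), then phenylephrine contraction (2 µM final). Cumulative concentration–response curve at 10^-9–10^-6 M final gave EC50. DMSO ≤0.1%.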

Aorta [2] = assay: Vasodilating activity in Sprague-Dawley rat aortic rings assessed as reduction in phenylephrine-induced contractions relative to control; format: functional; method in brief: as §1
Aorta [3] = assay: Vasodilating activity in Sprague-Dawley rat aortic rings assessed as reduction in phenylephrine-induced contractions at 1:1 ratio of test compound to furoxan; format: functional, tissue-based
Rattus norvegicus [4] = assay: Increase in CGRP level in Sprague-Dawley rat blood at 20 to 40 mg/kg, ip by ELISA; format: functional, organism-based
Method in brief: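 Rat serum CGRP was quantified with a commercial CGRP ELISA kit per the manufacturer. Optical density was read at 450 nm and concentrations were expressed as pg/mL.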

Aorta [5] = assay: Vasodilating activity in Sprague-Dawley rat aortic rings assessed as reduction in phenylephrine-induced contractions at 1:1 ratio of test compound to furoxan relative to control; format: functional
Aorta [6] = assay: Vasodilating activity in Sprague-Dawley rat aortic rings assessed as reduction in phenylephrine-induced contractions in presence of L-cysteine and TRPV1 antagonist capsazepine; format: functional, tissue-based
Method in brief: (§2)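 SD rat aortic rings were prepared as for the standard ring assay and randomly grouped. They were preincubated 10 min with L-cysteine (1 µM final) alone or with HC030031 (10 µM), capsazepine (10 µM), both, or CGRP(8-37) (10 µM, in water), all final. Phenylephrine contraction (2 µM final) preceded a cumulative concentration–response curve at 10^-9–10^-6 M final. Mean, n = 5.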

Rattus norvegicus [7] = assay: Antihypertensive activity in carotid cannulated Sprague-Dawley rat assessed as reduction in diastolic arterial pressure at 20 to 40 mg/kg, ip measured within 2 hrs relative to rutaecarpine; format: functional, organism-based
Method in brief: (§3)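 Male SD rats (250-300 g) under sodium pentobarbital (40 mg/kg, 10 mg/kg supplements), kept at 37°C and tracheotomized. The right carotid artery was cannulated to a pressure transducer. Once pressure was stable, compounds suspended in sodium carboxymethyl cellulose were given i.p. at 20 or 40 mg/kg. Arterial pressure was recorded continuously for 2 h to derive its decrease.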

Rattus norvegicus [8] = assay: Antihypertensive activity in carotid cannulated Sprague-Dawley rat assessed as reduction in systolic arterial pressure at 20 to 40 mg/kg, ip measured within 2 hrs relative to rutaecarpine; format: functional, organism-based; method in brief: as §3
Aorta [9] = assay: Vasodilating activity in Sprague-Dawley rat aortic rings assessed as reduction in phenylephrine-induced contractions in presence of L-cysteine and TRPA1 antagonist HC030031; format: functional, tissue-based; method in brief: as §2
Aorta [10] = assay: Vasodilating activity in Sprague-Dawley rat aortic rings assessed as reduction in phenylephrine-induced contractions in presence of L-cysteine and CGRP receptor antagonist CGRP(8 to 37); format: functional, tissue-based; method in brief: as §2

O=c1c2ccccc2nc2n1CCc1c-2n(CCOCCOCCNCc2c(-c3ccccc3)no[n+]2[O-])c2ccccc12
EC50 (Aorta [1]): 2040 nM
Emax (Aorta [2]): 43.2%

CCOc1ccccc1-c1no[n+]([O-])c1CNCCOCCOCCOc1ccc2nc3n(c(=O)c2c1)CCc1c-3[nH]c2ccccc12
EC50 (Aorta [1]): 116 nM
Emax (Aorta [2]): 69.9%

O=c1c2cc(OCCOCCOCCNCc3c(-c4ccsc4)no[n+]3[O-])ccc2nc2n1CCc1c-2[nH]c2ccccc12
EC50 (Aorta [1]): 30.7 nM
Emax (Aorta [2]): 73.6%

O=c1c2ccccc2nc2n1CCc1c-2[nH]c2ccccc12 [RUTAECARPINE]
EC50 (Aorta [3]): 29.7 nM
Activity (Rattus norvegicus [4]): inactive
EC50 (Aorta [1]): 156 nM
Emax (Aorta [2]): 66.3%
Emax (Aorta [5]): 75.3%

O=c1c2cc(OCCOCCOCCNCc3c(-c4cccc(F)c4)no[n+]3[O-])ccc2nc2n1CCc1c-2[nH]c2ccccc12
EC50 (Aorta [1]): 158 nM
Emax (Aorta [2]): 77.3%

O=c1c2cc(OCCOCCOCCNCc3c(-c4ccccc4)no[n+]3[O-])ccc2nc2n1CCc1c-2[nH]c2ccccc12
EC50 (Aorta [1]): 774 nM
Emax (Aorta [2]): 54.6%

CC(C)c1ccc(-c2no[n+]([O-])c2CNCCOCCOCCOc2ccc3nc4n(c(=O)c3c2)CCc2c-4[nH]c3ccccc23)cc1
EC50 (Aorta [1]): 2590 nM
Emax (Aorta [2]): 40.9%

O=c1c2cc(OCCOCCNCc3c(-c4ccccc4)no[n+]3[O-])ccc2nc2n1CCc1c-2[nH]c2ccccc12
EC50 (Aorta [1]): 15.2 nM
Emax (Aorta [2]): 81.4%

O=c1c2cc(OCCOCCOCCNCc3c(-c4cccc5ccccc45)no[n+]3[O-])ccc2nc2n1CCc1c-2[nH]c2ccccc12
EC50 (Aorta [1]): 1410 nM
Emax (Aorta [2]): 45.3%

O=c1c2cc(OCCOCCOCCNCc3c(-c4ccoc4)no[n+]3[O-])ccc2nc2n1CCc1c-2[nH]c2ccccc12
EC50 (Aorta [1]): 22500 nM
Emax (Aorta [2]): 30.6%

O=c1c2cc(OCc3c(-c4ccccc4)no[n+]3[O-])ccc2nc2n1CCc1c-2[nH]c2ccccc12
Activity (Aorta [6]): inactive
Activity (Rattus norvegicus [4]): inactive
EC50 (Aorta [1]): 13.1 nM
Emax (Aorta [2]): 85.2%
Activity (Rattus norvegicus [7]): Active
Activity (Rattus norvegicus [8]): Active
Activity (Aorta [9]): inactive
Activity (Aorta [10]): inactive

O=c1c2ccccc2nc2n1CCc1c-2[nH]c2ccc(OCCOCCOCCNCc3c(-c4ccccc4)no[n+]3[O-])cc12
EC50 (Aorta [1]): 112 nM
Emax (Aorta [2]): 64.2%
